Series [1] relates to Limosilactobacillus reuteri. Nature of the series: Toxicity in Lactobacillus reuteri ATCC 23272 at 100 uM measured after overnight incubation by disc diffusion method. Format: organism-based. The conditions noted are these: in vivo. In a few lines:
(§1)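 Grown in Lactobacilli MRS at 37 °C under anaerobic conditions. Blank 6 mm discs were soaked 20 min at room temperature in a 100 μM working dilution in medium. Discs were placed on streaked agar alongside DMSO vehicle and antibiotic discs (levofloxacin, gentamicin), incubated overnight at 37 °C, and zones of inhibition measured in mm.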

Another series has as its system Escherichia coli. Briefly: Toxicity in Escherichia coli K-12 MG1655 at 100 uM measured after overnight incubation by disc diffusion method. Format: organism-based, K-12 substr. MG1655. Conditions: in vivo. In a few lines:
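Grown in Luria broth at 37 °C under aerobic conditions. Blank 6 mm discs were soaked 20 min at room temperature in a 100 μM working dilution in medium. Discs were placed on streaked agar alongside DMSO vehicle and antibiotic discs (levofloxacin, gentamicin), incubated overnight at 37 °C, and inhibition zones measured in mm.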
(In general: Agar diffusion results depend on both activity and mobility in agar.)

Series [2] deals with Giardia intestinalis. Briefly: Antiparasitic activity against Giardia lamblia WB trophozoites assessed as parasite growth inhibition at 50 uM after 48 hrs by ATP bioluminescence-based CellTiter-Glo luminescent cell viability assay relative to control. Format: functional. Conditions: Giardia duodenalis; for inhibition of growth at 50 µM: read-out: GI. In a few lines: (§2)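 Trophozoites kept axenically in TYI-S-33 with penicillin and streptomycin. Each well held 5000 trophozoites and was incubated 48 h at 37 °C under anaerobic conditions in a GasPak pouch. Read-out was CellTiter-Glo ATP luminescence. Controls were 0.5% DMSO vehicle and 30 μM metronidazole. Primary screen at 50 μM in duplicate; hits were those above 50% inhibition. EC50 came from triplicate 8-point series (0.39–50 μM) and dose-response curves.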
Background: Cellular ATP, detected with luciferase, serves as a proxy for viable cell number.

A further series relates to Entamoeba histolytica. Nature of the series: Antiparasitic activity against Entamoeba histolytica HM-1:IMSS trophozoites assessed as parasite growth inhibition at 50 uM after 48 hrs by ATP bioluminescence-based CellTiter-Glo luminescent cell viability assay relative to control. The conditions noted are these: for inhibition of growth at 50 µM: read-out: GI. Format: functional. The gist of the method: as §2

Series [3] concerns Lactobacillus acidophilus. Briefly: Toxicity in Lactobacillus acidophilus ATCC 43560 at 100 uM measured after overnight incubation by disc diffusion method. In kind it is organism-based. The conditions noted are these: in vivo. In a few lines:
as §1

In series [4] the test system is Lacticaseibacillus rhamnosus. Briefly: Toxicity in Lactobacillus rhamnosus ATCC 53103 at 100 uM measured after overnight incubation by disc diffusion method. Format: organism-based, GG. Conditions: in vivo. The gist of the method:
as §1

In a further series the test system is Trichomonas vaginalis. Briefly: Antiparasitic activity against Trichomonas vaginalis assessed as parasite growth inhibition at 50 uM after 24 hrs by hemacytometer relative to control. Conditions: read-out: GI. Format: functional. The gist of the method: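 G3 strain cultured in TYM Diamond's medium in 15 mL tubes, with compound in DMSO. Controls were untreated and 0.1% DMSO. After 24 h, cells were counted by hemacytometer and normalized to the DMSO controls. Screening was at 50 μM. IC50 came from titrations of 5–40 μM with variable-slope regression, 4 independent trials on different days, and was then re-confirmed.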

Series [5] relates to Giardia intestinalis. Briefly: Antiparasitic activity against Giardia lamblia WB trophozoites assessed as parasite growth inhibition after 48 hrs by ATP bioluminescence-based CellTiter-Glo luminescent cell viability assay. In kind it is functional, organism-based. Conditions: Giardia duodenalis. The gist of the method:
as §2

The test system of series [6] is Aspergillus parasiticus. Briefly: Antifungal activity against Aspergillus parasiticus NRRL5862 assessed as fungal growth at 500 uM after 24 hrs by microtiter plate liquid bioassay (reference value: 100%). Format: functional. The gist of the method:
(§3)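 A. parasiticus grown at 35 °C on PDA. Liquid assay in RPMI 1640, 3 × 104 to 5 × 10^4 CFU per mL, triplicate wells, 35 °C. Compounds in DMSO (<2% in media). No-treatment wells carry matched DMSO. Wells scored visually 0–4 versus the no-treatment control: 0 clear, 1 25%, 2 50%, 3 75%, 4 no reduction. Scoring follows CLSI M38-A.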

For series [7], the system named is Saccharomyces cerevisiae. Briefly: Antifungal activity against Saccharomyces cerevisiae BY4741 assessed as fungal growth at 500 uM after 24 hrs by microtiter plate liquid bioassay (reference value: 100%). In kind it is functional.
The test system of series [8] is Aspergillus parasiticus. Nature of the series: Antifungal activity against Aspergillus parasiticus NRRL5862 assessed as fungal growth at 500 uM after 48 hrs by microtiter plate liquid bioassay (reference value: 100%). Format: functional. The gist of the method:
as §3

Series [9] concerns Saccharomyces cerevisiae. Briefly: Antifungal activity against Saccharomyces cerevisiae BY4741 assessed as fungal growth at 500 uM after 48 hrs by microtiter plate liquid bioassay (reference value: 100%). In kind it is functional.

These results are taken from ChEMBL document CHEMBL4261570, “Design, Synthesis and Preliminary Antimicrobial Evaluation of N-Alkyl Chain Tethered C-5 Functionalized Bis-Isatins” (Medchemcomm, 2017).

The source made the active and inactive calls. The rule behind the calls is not given here.

Take `O=C1C(=O)N(CCCCN2C(=O)C(=O)c3cc(F)ccc32)c2ccccc21`: the Activity result (in series [1]; with Escherichia coli; in [3]; in [4]) was “Non-Toxic” throughout. Further, the inhibition of growth at 50 µM was 1.2% with Giardia intestinalis [2] and 100% in the series on Trichomonas vaginalis. Further, in the series with Entamoeba histolytica, the “growth inhibition (GI)” value was “inactive”.

Regarding `O=C1C(=O)N(CCCCCCCCN2C(=O)C(=O)c3cc(F)ccc32)c2ccccc21`, the Activity entry (in [1]; with Escherichia coli; in series [3]; in [4]) was “Non-Toxic” throughout. Moreover, in the series on Giardia intestinalis [2], the “growth inhibition (GI)” value was “inactive”. Moreover, the inhibition of growth at 50 µM in the series on Entamoeba histolytica was found to be 13.8%; with Trichomonas vaginalis, 100%.

As to `O=C1C(=O)N(CCCCCCN2C(=O)C(=O)c3cc(Cl)ccc32)c2ccccc21`, the Activity entry (in series [1]; with Escherichia coli; in series [3]; in series [4]) was “Non-Toxic” each time. Further, the inhibition of growth at 50 µM with Giardia intestinalis [2] was 94.5%; in the series on Trichomonas vaginalis, 93.9%. The IC50 in the series with Giardia intestinalis [5] worked out at 31.5 µM. Moreover, in the series with Entamoeba histolytica, the “growth inhibition (GI)” value was “inactive”.

For `O=C1C(=O)N(CCCCCN2C(=O)C(=O)c3cc(Br)ccc32)c2ccccc21`, the Activity result in series [1] is listed as “Non-Toxic”; in the series on Escherichia coli, “Non-Toxic”; in series [3], “Non-Toxic”; in the series on Aspergillus parasiticus [6], 100%; in [4], “Non-Toxic”; in the series on Saccharomyces cerevisiae [7] it was 50%. The Activity in the series on Aspergillus parasiticus [8] and in the series with Saccharomyces cerevisiae [9] was 100% throughout. For the same molecule, the “growth inhibition (GI)” value in the series on Giardia intestinalis [2] and in the series with Entamoeba histolytica was “inactive” in each case. Also, the inhibition of growth at 50 µM with Trichomonas vaginalis came out at 100%.

For `O=C1C(=O)N(CCCBr)c2ccccc21`, the Activity result in series [1] is given as “Non-Toxic”; in the series on Escherichia coli it was “Non-Toxic”; in series [3] it was “Non-Toxic”; in the series on Aspergillus parasiticus [6], 75 - 100%; in series [4], “Non-Toxic”; in the series on Saccharomyces cerevisiae [7] it was 50%. The results for the Activity with Aspergillus parasiticus [8] and in the series on Saccharomyces cerevisiae [9] were 100% and 75%, respectively. Moreover, the inhibition of growth at 50 µM in the series with Giardia intestinalis [2] was found to be 22.9%; with Entamoeba histolytica it was 1.32%; with Trichomonas vaginalis, 59.9%.

For the molecule `O=C1C(=O)N(CCN2C(=O)C(=O)c3cc(F)ccc32)c2ccccc21`, the Activity entry (in series [1]; in the series with Escherichia coli; in series [3]; in series [4]) was “Non-Toxic” throughout. For the same molecule, the inhibition of growth at 50 µM in the series on Giardia intestinalis [2] worked out at 8.15%; in the series with Trichomonas vaginalis, 45.5%. Besides, the “growth inhibition (GI)” value with Entamoeba histolytica was “inactive”.

Turning to `O=C1C(=O)N(CCCCCCCCN2C(=O)C(=O)c3cc(Cl)ccc32)c2ccccc21`, the Activity result (in [1]; with Escherichia coli; in [3]; in [4]) was “Non-Toxic” throughout. The results for the inhibition of growth at 50 µM in the series with Giardia intestinalis [2] and with Trichomonas vaginalis were 8.56% and 75.8%, respectively. Moreover, the “growth inhibition (GI)” value in the series with Entamoeba histolytica is “inactive”.

Take `O=C1C(=O)N(CCCCCCN2C(=O)C(=O)c3cc(Br)ccc32)c2ccccc21`: the Activity entry (in series [1]; with Escherichia coli; in series [3]; in [4]) was “Non-Toxic” in each case. Also, the figures for the inhibition of growth at 50 µM in the series on Giardia intestinalis [2] and in the series on Trichomonas vaginalis were 43.2% and 100%, respectively. In the series on Entamoeba histolytica, the “growth inhibition (GI)” value is “inactive”.

`O=C1C(=O)N(CCCCN2C(=O)C(=O)c3ccccc32)c2ccccc21`: the Activity result (in series [1]; in the series on Escherichia coli; in series [3]; in [4]) was “Non-Toxic” throughout. Moreover, the figures for the inhibition of growth at 50 µM in the series on Giardia intestinalis [2] and in the series on Trichomonas vaginalis were 11.6% and 61.3%, respectively. Further, in the series on Entamoeba histolytica, the “growth inhibition (GI)” value is “inactive”.

In the case of `O=C1C(=O)N(CCCN2C(=O)C(=O)c3cc(Cl)ccc32)c2ccccc21`, the Activity result (in series [1]; in the series on Escherichia coli; in series [3]; in [4]) was “Non-Toxic” throughout. The “growth inhibition (GI)” value with Giardia intestinalis [2] and in the series on Entamoeba histolytica was “inactive” throughout. The inhibition of growth at 50 µM with Trichomonas vaginalis worked out at 100%.

Take `O=C1C(=O)N(CCCCCCCCN2C(=O)C(=O)c3cc(Br)ccc32)c2ccccc21`: the Activity entry (in series [1]; with Escherichia coli; in [3]; in series [4]) was “Non-Toxic” each time. Moreover, the inhibition of growth at 50 µM came out at 51.1% with Giardia intestinalis [2] and 96.8% with Trichomonas vaginalis. For the same molecule, the “growth inhibition (GI)” value with Entamoeba histolytica was “inactive”.

On to `O=C1C(=O)N(CCCN2C(=O)C(=O)c3ccccc32)c2ccccc21`, for which the Activity entry (in series [1]; with Escherichia coli; in series [3]; in [4]) was “Non-Toxic” each time. Further, the inhibition of growth at 50 µM in the series with Giardia intestinalis [2] was 7.84%; with Trichomonas vaginalis, 96.8%. For the same molecule, the “growth inhibition (GI)” value in the series with Entamoeba histolytica was “inactive”.

Consider `O=C1C(=O)N(CCCCCCN2C(=O)C(=O)c3cc(F)ccc32)c2ccccc21`, for which the Activity result (in [1]; with Escherichia coli; in [3]; in series [4]) was “Non-Toxic” each time. Further, the inhibition of growth at 50 µM in the series with Giardia intestinalis [2] was 30.9%; in the series on Trichomonas vaginalis it was 100%. Moreover, the “growth inhibition (GI)” value with Entamoeba histolytica is “inactive”.

For the molecule `O=C1C(=O)N(CCCCN2C(=O)C(=O)c3cc(Cl)ccc32)c2ccccc21`, the Activity entry was “Non-Toxic” in series [1]; “Non-Toxic” with Escherichia coli; “Non-Toxic” in series [3]; 100% in the series with Aspergillus parasiticus [6]; “Non-Toxic” in series [4]; 25% in the series on Saccharomyces cerevisiae [7]. Moreover, the Activity in the series on Aspergillus parasiticus [8] worked out at 100%; in the series on Saccharomyces cerevisiae [9], 75%. For the same molecule, the “growth inhibition (GI)” value in the series on Giardia intestinalis [2] and in the series with Entamoeba histolytica was “inactive” each time. Also, in the series on Trichomonas vaginalis, the inhibition of growth at 50 µM is 100%.

As for `O=C1C(=O)N(CCCCCCN2C(=O)C(=O)c3ccccc32)c2ccccc21`, the Activity result (in series [1]; in the series with Escherichia coli; in series [3]; in series [4]) was “Non-Toxic” each time. The inhibition of growth at 50 µM in the series with Giardia intestinalis [2] worked out at 9.68%; in the series with Trichomonas vaginalis, 45.5%. Moreover, in the series with Entamoeba histolytica, the “growth inhibition (GI)” value was “inactive”.

For the molecule `O=C1C(=O)N(CCN2C(=O)C(=O)c3ccccc32)c2ccccc21`, the Activity entry (in series [1]; in the series with Escherichia coli; in series [3]; in series [4]) was “Non-Toxic” in each case. Besides, the inhibition of growth at 50 µM turned out to be 6.75% with Giardia intestinalis [2] and 96.8% with Trichomonas vaginalis. The “growth inhibition (GI)” value with Entamoeba histolytica was “inactive”.

Turning to `O=C1C(=O)N(CCN2C(=O)C(=O)c3cc(Br)ccc32)c2ccccc21`, the Activity result (in [1]; in the series with Escherichia coli; in series [3]; in series [4]) was “Non-Toxic” throughout. Also, the “growth inhibition (GI)” value in the series with Giardia intestinalis [2] and with Entamoeba histolytica was “inactive” in each case. Further, the inhibition of growth at 50 µM in the series with Trichomonas vaginalis came out at 100%.

`CCCCCCCCOC(=O)c1cc(O)c(O)c(O)c1` [OCTYL_GALLATE]: the Activity with Aspergillus parasiticus [6], in the series with Saccharomyces cerevisiae [7], in the series on Aspergillus parasiticus [8] and in the series on Saccharomyces cerevisiae [9] was 0% throughout.

For orientation: IC50 means the midpoint of a concentration-inhibition curve.
